In ChEMBL document CHEMBL1122621, “Antihypertensive activities of phenyl aminoethyl sulfides, a class of synthetic substrates for dopamine beta-hydroxylase” (J Med Chem, 1984):

T1: Dopamine beta-hydroxylase (Bos taurus) (UniProt P15101)
T1 sequence (whole entry): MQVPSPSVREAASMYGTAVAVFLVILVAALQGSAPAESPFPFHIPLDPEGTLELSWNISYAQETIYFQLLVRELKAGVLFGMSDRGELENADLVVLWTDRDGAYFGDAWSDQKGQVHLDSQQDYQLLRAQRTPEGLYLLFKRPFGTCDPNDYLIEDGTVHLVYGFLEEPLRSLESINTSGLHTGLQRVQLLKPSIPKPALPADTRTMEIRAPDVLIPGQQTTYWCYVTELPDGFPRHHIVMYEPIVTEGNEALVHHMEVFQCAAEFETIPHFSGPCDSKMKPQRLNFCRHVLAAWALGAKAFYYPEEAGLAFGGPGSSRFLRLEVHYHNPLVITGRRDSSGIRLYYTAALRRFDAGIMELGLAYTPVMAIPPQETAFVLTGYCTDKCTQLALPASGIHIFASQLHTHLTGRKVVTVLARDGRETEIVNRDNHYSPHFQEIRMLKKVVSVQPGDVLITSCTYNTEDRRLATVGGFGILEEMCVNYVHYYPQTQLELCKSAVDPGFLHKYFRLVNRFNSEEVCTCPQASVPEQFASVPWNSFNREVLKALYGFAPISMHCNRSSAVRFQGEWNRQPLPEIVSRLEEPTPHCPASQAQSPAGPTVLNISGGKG

T2: Monoamine oxidase (Bos taurus, UniProt P56560+P21398)
T2 sequence (P56560 whole entry): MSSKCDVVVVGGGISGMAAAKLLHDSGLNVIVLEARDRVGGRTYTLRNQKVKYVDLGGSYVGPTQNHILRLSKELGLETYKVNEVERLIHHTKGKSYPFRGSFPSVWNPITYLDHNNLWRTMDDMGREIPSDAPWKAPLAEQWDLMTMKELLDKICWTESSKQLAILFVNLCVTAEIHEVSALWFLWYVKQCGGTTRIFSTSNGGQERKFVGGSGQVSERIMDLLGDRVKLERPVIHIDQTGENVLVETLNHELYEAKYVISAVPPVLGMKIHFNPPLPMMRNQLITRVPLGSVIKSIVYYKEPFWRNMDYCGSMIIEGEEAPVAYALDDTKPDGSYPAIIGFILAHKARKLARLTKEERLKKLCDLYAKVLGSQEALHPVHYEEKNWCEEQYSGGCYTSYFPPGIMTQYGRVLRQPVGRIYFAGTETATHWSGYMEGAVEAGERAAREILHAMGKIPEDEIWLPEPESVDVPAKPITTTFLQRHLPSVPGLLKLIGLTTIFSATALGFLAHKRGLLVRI
T2 sequence (P21398 whole entry): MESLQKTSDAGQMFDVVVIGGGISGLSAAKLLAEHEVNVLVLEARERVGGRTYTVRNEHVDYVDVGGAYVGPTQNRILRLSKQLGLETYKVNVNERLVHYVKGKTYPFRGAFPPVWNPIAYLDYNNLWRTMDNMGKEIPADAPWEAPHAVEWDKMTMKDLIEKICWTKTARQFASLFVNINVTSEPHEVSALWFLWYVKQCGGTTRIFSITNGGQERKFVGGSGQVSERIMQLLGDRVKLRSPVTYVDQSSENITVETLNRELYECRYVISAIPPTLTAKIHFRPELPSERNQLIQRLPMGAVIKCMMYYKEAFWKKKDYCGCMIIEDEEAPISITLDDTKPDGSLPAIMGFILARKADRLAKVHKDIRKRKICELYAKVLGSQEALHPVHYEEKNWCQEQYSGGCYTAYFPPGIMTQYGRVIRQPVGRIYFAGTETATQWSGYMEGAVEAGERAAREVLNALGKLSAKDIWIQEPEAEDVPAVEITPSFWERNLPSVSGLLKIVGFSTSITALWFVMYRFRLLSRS

T3: monoamine oxidase (MAO) (Bos taurus, UniProt P21398+P56560)
T3 sequence (P56560 whole entry): T2 sequence (P56560 whole entry)
T3 sequence (P21398 whole entry): T2 sequence (P21398 whole entry)

B1: Dopamine beta-hydroxylase (Bos taurus), P15101 (protein)
chain: T1 sequence (whole entry)

Key:
[1] = biological target: T1, Dopamine beta-hydroxylase (Bos taurus); experiment: Compound was evaluated as substrate for Dopamine beta hydroxylase (DBH) from bovine adrenals and the enzymatic kinetic constant was reported as Kcat
[2] = biological target: T2, Monoamine oxidase; experiment: Compound was evaluated as substrate for monoamine oxidase (MAO) from bovine […] and the enzymatic kinetic constant was reported as Kcat; c = Compounds displayed no trace of substrate activity even at high enzyme concentrations; assay type: protein assay; details: cattle
Method in brief: (§1)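 Bovine MAO, a mixed A/B isozyme preparation, commercial. Oxygen monitor assay in 0.1 M potassium phosphate pH 7.2, air-saturated, 37 °C. kcat and Km from computer fit to hyperbolic Michaelis-Menten equation. kcat based on total protein, assuming MW 290 000.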

[3] = biological target: T2, Monoamine oxidase; experiment: Compound was evaluated as substrate for monoamine oxidase (MAO) from bovine […] and the enzymatic kinetic constant was reported as Km; c = Compounds displayed no trace of substrate activity even at high enzyme concentrations; assay type: protein assay; details: cattle; method in brief: as §1
[4] = Ratio of the kinetic parameter Kcat to the Km on substrate […] from bovine adrenals; assay type: tissue-based; details: Adrenal gland
[5] = Ratio of the kinetic parameter Kcat to the Km on substrate dopamine monoamine oxidase; c = Compounds displayed no trace of substrate activity even at high enzyme concentrations
[6] = biological target: T2, Monoamine oxidase; experiment: Compound was evaluated as substrate for monoamine oxidase (MAO) from bovine […] and the enzymatic kinetic constant was reported as Kcat; assay type: protein assay; details: cattle; method in brief: as §1
[7] = biological target: T3, monoamine oxidase (MAO); experiment: Compound was evaluated as substrate for monoamine oxidase (MAO) from bovine […] and the enzymatic kinetic constant was reported as Km; assay type: protein assay; details: cattle; method in brief: as §1
[8] = Ratio of the kinetic parameter Kcat to the Km on substrate dopamine monoamine oxidase
[9] = substrate: CC(N)CSc1ccc(O)cc1; experiment: (§2) Compound was evaluated as substrate for Dopamine beta hydroxylase (DBH) from bovine adrenals and the enzymatic kinetic constant was reported as Km; assay type: tissue-based; details: Adrenal gland
[10] = substrate: CC(N)CSc1ccccc1; experiment: as §2; assay type: tissue-based; details: Adrenal gland
[11] = substrate: NCCCc1ccccc1; experiment: as §2; assay type: tissue-based; details: Adrenal gland
[12] = substrate: NCCSc1ccc(O)cc1; experiment: as §2; assay type: tissue-based; details: Adrenal gland
[13] = substrate: NCCSc1ccccc1; experiment: as §2; assay type: tissue-based; details: Adrenal gland
[14] = substrate: NCCc1ccc(O)cc1; experiment: as §2; assay type: tissue-based; details: Adrenal gland
[15] = substrate: NCCc1ccccc1; experiment: as §2; assay type: tissue-based; details: Adrenal gland

Molecule | k cat [1] [s⁻¹] | Ratio [4] [M⁻¹ s⁻¹] | k cat [6] [s⁻¹] | Km [7] [mM] | Ratio [8] [M⁻¹ s⁻¹] | other results
CC(N)CSc1ccccc1 (racemic) | 20 | 1000 |  |  |  | k cat [2]: No activity; Km [3]: No activity; Ratio [5]: No activity
NCCSc1ccccc1 | 39 | 2300 | 0.43 | 0.055 | 7300 | 
NCCc1ccccc1 [PHENETHYLAMINE] | 65 | 9300 | 0.23 | 2.2 | 100 | 
CC(N)CSc1ccc(O)cc1 (racemic) | 44 | 6700 |  |  |  | k cat [2]: No activity; Km [3]: No activity; Ratio [5]: No activity
NCCc1ccc(O)cc1 | 85 | 42000 |  |  |  | 
NCCSc1ccc(O)cc1 | 36 | 8300 | 0.22 | 0.049 | 4500 | 
NCCCc1ccccc1 | 12 | 590 | 0.17 | 0.29 | 580 | 
B1 |  |  |  |  |  | Km [9]: 6.5 mM; Km [10]: 19.1 mM; Km [11]: 20.4 mM; Km [12]: 4.4 mM; Km [13]: 17.2 mM; Km [14]: 2 mM; Km [15]: 7 mM
